Assay results reported in ChEMBL document CHEMBL3352004, “(7-Benzyloxy-2,3-dihydro-1H-pyrrolo[1,2-a]indol-1-yl)acetic Acids as S1P1 Functional Antagonists” (ACS Med Chem Lett, 2014).
In brackets after ≈: the same amount, converted by molar mass.

Tests used:
[1] = biological target: T1, Sphingosine 1-phosphate receptor 1 (Homo sapiens, UniProt P21453); test: Agonist activity at human S1P1 receptor assessed as cAMP accumulation by HTRF assay relative to S1P; assay type: functional
[2] = biological target: Sphingosine 1-phosphate receptor 3 (Homo sapiens, UniProt Q99500); test: Agonist activity at human S1P3 receptor by beta-arrestin recruitment assay
[3] = biological target: T2, Sphingosine 1-phosphate receptor 5 (Homo sapiens, UniProt Q9H228); test: Agonist activity at human S1P5 receptor by beta-arrestin recruitment assay
[4] = biological target: Sphingosine 1-phosphate receptor 2 (Homo sapiens, UniProt O95136); test: Agonist activity at human S1P2 receptor by beta-arrestin recruitment assay
[5] = biological target: T1, Sphingosine 1-phosphate receptor 1; test: Agonist activity at human S1P1 receptor by beta-arrestin recruitment assay
[6] = biological target: T1, Sphingosine 1-phosphate receptor 1; test: Agonist activity at human S1P1 receptor assessed as cAMP accumulation by HTRF assay; assay type: functional
Method in brief: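 S1P1 engagement measured as cyclase activity in a homogeneous time-resolved fluorescence (HTRF) assay.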

[7] = biological target: T3, Sphingosine 1-phosphate receptor 4 (Homo sapiens, UniProt O95977); test: Agonist activity at human S1P4 receptor by beta-arrestin recruitment assay
T3 sequence (O95977 whole entry): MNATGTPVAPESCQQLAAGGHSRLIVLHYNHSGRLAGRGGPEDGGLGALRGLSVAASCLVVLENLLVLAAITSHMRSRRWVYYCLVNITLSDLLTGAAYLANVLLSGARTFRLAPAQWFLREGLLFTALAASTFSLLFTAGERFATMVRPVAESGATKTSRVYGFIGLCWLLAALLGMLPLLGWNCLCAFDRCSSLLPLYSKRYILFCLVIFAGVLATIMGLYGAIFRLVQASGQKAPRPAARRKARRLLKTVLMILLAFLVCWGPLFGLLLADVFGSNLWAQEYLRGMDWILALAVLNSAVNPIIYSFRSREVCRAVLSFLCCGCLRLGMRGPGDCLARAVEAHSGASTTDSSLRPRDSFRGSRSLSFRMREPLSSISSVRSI

[8] = biological target: T1, Sphingosine 1-phosphate receptor 1; test: Agonist activity at human S1P1 receptor by beta-arrestin recruitment assay relative to S1P
[9] = Volume of distribution at steady state in Sprague-Dawley rat at 1 mg/kg, iv; assay type: ADME, organism-based; set-up: dose 1 mg/kg, route intravenous; settings: in vivo, read-out: Vdss
[10] = Systemic clearance in Sprague-Dawley rat at 1 mg/kg, iv; assay type: ADME, organism-based; set-up: dose 1 mg/kg, route intravenous; settings: in vivo
[11] = Ratio of drug level in brain to plasma in Sprague-Dawley rat; assay type: ADME; settings: read-out: BPR
Method in brief: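 Abbreviated rat CNS distribution: a single 1.0 mg/kg oral dose, with brain and plasma drug levels measured over 6 h. Brain-to-plasma ratio derived from these levels.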

[12] = Oral bioavailability in Sprague-Dawley rat at 1 mg/kg; assay type: ADME, organism-based; settings: in vivo
[13] = AUC (0 to infinity) in Sprague-Dawley rat at 1 mg/kg, iv or at 1 mg/kg, po; assay type: ADME, organism-based; settings: plasma
[14] = species: Rattus norvegicus; test: Reduction in lymphocyte count in Sprague-Dawley rat; assay type: functional, organism-based
Method in brief: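 A PK/PD model relating plasma drug concentration to circulating lymphocyte counts was used to derive the plasma concentration that reduces lymphocytes by 50% (LL IC50, ng/mL).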

[15] = Cmax in Sprague-Dawley rat at 1 mg/kg, po; assay type: ADME, organism-based; set-up: dose 1 mg/kg, route oral; settings: in vivo
[16] = Tmax in Sprague-Dawley rat at 1 mg/kg, po; assay type: ADME, organism-based; set-up: dose 1 mg/kg, route oral; settings: in vivo
[17] = Elimination half life in Sprague-Dawley rat at 1 mg/kg, po; assay type: ADME, organism-based; set-up: dose 1 mg/kg, route oral; settings: in vivo, read-out: beta t1/2 (converted)
[18] = biological target: T4, Sphingosine 1-phosphate receptor 4 (Homo sapiens) (UniProt O95977); test: Agonist activity at human S1P4 receptor by beta-arrestin recruitment assay relative to S1P
T4 sequence (whole entry): T3 sequence (O95977 whole entry)

[19] = biological target: T2, Sphingosine 1-phosphate receptor 5; test: Agonist activity at human S1P5 receptor by beta-arrestin recruitment assay relative to S1P
[20] = Half life in human; assay type: ADME, organism-based; settings: in vivo

Sequence of Sphingosine 1-phosphate receptor 3 (Q99500 whole entry): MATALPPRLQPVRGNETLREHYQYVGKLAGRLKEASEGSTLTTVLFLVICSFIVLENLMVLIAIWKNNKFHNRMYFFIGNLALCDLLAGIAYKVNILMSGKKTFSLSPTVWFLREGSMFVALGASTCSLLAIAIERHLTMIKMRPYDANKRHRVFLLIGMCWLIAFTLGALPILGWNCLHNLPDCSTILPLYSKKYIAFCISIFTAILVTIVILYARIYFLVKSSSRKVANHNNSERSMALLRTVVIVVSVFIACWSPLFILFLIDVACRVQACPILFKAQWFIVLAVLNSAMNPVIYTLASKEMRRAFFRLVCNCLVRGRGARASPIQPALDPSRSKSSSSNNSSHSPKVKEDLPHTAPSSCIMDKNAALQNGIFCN
T1 sequence (P21453 whole entry): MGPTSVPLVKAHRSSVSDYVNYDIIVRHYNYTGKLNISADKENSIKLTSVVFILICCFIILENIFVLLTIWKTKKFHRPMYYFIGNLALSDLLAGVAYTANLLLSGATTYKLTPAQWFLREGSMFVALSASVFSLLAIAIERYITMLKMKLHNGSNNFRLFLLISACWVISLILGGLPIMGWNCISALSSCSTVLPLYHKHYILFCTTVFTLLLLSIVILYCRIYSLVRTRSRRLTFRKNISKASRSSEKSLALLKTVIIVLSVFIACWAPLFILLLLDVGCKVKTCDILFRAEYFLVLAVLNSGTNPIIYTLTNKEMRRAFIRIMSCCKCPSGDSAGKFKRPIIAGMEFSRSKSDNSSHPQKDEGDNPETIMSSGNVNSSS
Sequence of Sphingosine 1-phosphate receptor 2 (O95136 whole entry): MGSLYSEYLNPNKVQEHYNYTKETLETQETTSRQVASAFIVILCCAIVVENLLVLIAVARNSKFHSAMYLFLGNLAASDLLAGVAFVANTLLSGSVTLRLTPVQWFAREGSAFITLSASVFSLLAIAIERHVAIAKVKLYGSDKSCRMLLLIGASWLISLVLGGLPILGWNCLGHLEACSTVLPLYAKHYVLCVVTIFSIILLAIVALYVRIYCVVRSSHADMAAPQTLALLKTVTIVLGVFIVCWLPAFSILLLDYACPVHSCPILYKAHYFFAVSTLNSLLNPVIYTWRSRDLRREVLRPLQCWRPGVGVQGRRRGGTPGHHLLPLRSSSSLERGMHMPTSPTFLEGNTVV
T2 sequence (Q9H228 whole entry): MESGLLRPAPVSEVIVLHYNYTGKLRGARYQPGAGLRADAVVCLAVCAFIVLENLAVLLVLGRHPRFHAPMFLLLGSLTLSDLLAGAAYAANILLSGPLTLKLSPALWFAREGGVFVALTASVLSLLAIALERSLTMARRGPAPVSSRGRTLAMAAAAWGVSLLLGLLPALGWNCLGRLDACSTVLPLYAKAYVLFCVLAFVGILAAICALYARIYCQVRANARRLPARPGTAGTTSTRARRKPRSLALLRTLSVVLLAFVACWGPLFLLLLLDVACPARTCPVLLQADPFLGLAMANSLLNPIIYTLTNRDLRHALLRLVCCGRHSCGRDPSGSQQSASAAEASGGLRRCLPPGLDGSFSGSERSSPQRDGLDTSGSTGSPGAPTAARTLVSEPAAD

Row | Emax [1] | EC50 [2] | EC50 [3] | EC50 [4] | EC50 [5] | EC50 [6] | EC50 [7] | Emax [8] | also measured | SMILES
1 | 108% |  |  |  |  |  |  |  |  | O=C(O)CC1CCn2c1cc1cc(OCc3ccc(C4CCCC4)c(C(F)(F)F)c3)ccc12 (racemic)
2 |  | > 10000 nM | > 10000 nM | > 10000 nM | 8.6 nM | 0.067 nM | > 10000 nM |  |  | CC(C)Oc1ccc(COc2ccc3c(c2)cc2n3CCC2CC(=O)O)cc1C(F)(F)F (single isomer, unassigned; enantiomer 1) [listing 1 of 2 here]
3 | 107% |  |  |  |  |  |  | 108% |  | CC(C)Oc1ccc(COc2ccc3c(c2)cc2n3CCC2CC(=O)O)cc1C(F)(F)F (single isomer, unassigned; enantiomer 1) [listing 2 of 2 here]
4 |  | > 10000 nM | > 10000 nM | > 10000 nM | 40 nM | 0.64 nM | > 10000 nM |  |  | CC(C)Oc1ccc(COc2ccc3c(c2)cc2n3CCC2CC(=O)O)cc1C(F)(F)F (single isomer, unassigned; enantiomer 2) [listing 1 of 2 here]
5 | 116% |  |  |  |  |  |  | 104% |  | CC(C)Oc1ccc(COc2ccc3c(c2)cc2n3CCC2CC(=O)O)cc1C(F)(F)F (single isomer, unassigned; enantiomer 2) [listing 2 of 2 here]
6 |  | > 10000 nM | 107 nM | > 10000 nM | 2.5 nM | 0.041 nM | 570 nM |  | Vd [9]: 0.986 L/kg; clearance [10]: 1.2 mL/min/kg; Kp [11]: 0.53; bioavailability [12]: 39%; AUC(0-inf) [13]: 5430 ng·h/mL; IC50 [14]: 0.0241 µg/mL (≈ 0.0527 µM); Cmax [15]: 526 ng/mL; Tmax [16]: 2.67 h; half-life [17]: 9.16 h | O=C(O)CC1CCn2c1cc1cc(OCc3ccc(C4CCCC4)c(C(F)(F)F)c3)ccc12 (stereo in doubt; 12a) [listing 1 of 2 here]
7 | 97% |  |  |  |  |  |  | 105% | Emax [18]: 47%; Emax [19]: 83% | O=C(O)CC1CCn2c1cc1cc(OCc3ccc(C4CCCC4)c(C(F)(F)F)c3)ccc12 (stereo in doubt; 12a) [listing 2 of 2 here]
8 |  | > 10000 nM | 81 nM | > 10000 nM | 20 nM | 0.32 nM | 420 nM |  |  | O=C(O)CC1CCn2c1cc1cc(OCc3ccc(C4CCCC4)c(C(F)(F)F)c3)ccc12 (stereo in doubt; 12b) [listing 1 of 2 here]
9 | 100% |  |  |  |  |  |  | 100% | Emax [18]: 49%; Emax [19]: 59% | O=C(O)CC1CCn2c1cc1cc(OCc3ccc(C4CCCC4)c(C(F)(F)F)c3)ccc12 (stereo in doubt; 12b) [listing 2 of 2 here]
10 |  | > 10000 nM | 410 nM | > 10000 nM | 11 nM | 0.13 nM | > 10000 nM |  | Vd [9]: 0.732 L/kg; clearance [10]: 2.18 mL/min/kg; Kp [11]: 0.016; bioavailability [12]: 49.8%; AUC(0-inf) [13]: 3990 ng·h/mL; IC50 [14]: 0.21 µg/mL (≈ 0.519 µM); Cmax [15]: 569 ng/mL; Tmax [16]: 2 h; half-life [17]: 3.99 h | CC(C)Oc1ccc(COc2ccc3c(c2)cc2n3CCC2CC(=O)O)cc1C#N (stereo in doubt; 19a) [listing 1 of 2 here]
11 | 98% |  |  |  |  |  |  | 128% | Emax [19]: 54% | CC(C)Oc1ccc(COc2ccc3c(c2)cc2n3CCC2CC(=O)O)cc1C#N (stereo in doubt; 19a) [listing 2 of 2 here]
12 |  | > 10000 nM | 9800 nM | > 10000 nM | 160 nM | 1.5 nM | > 10000 nM |  |  | CC(C)Oc1ccc(COc2ccc3c(c2)cc2n3CCC2CC(=O)O)cc1C#N (stereo in doubt; 19b) [listing 1 of 2 here]
13 | 104% |  |  |  |  |  |  | 122% | Emax [19]: 133% | CC(C)Oc1ccc(COc2ccc3c(c2)cc2n3CCC2CC(=O)O)cc1C#N (stereo in doubt; 19b) [listing 2 of 2 here]
14 |  |  |  |  |  |  |  |  | half-life [20]: 89 h | CCCCCCCCc1ccc(CCC(N)(CO)CO)cc1 [FINGOLIMOD]
